Activity calls are given as the source filed them. No cut-off for these calls is given here.
Experiments:
A549 [1] = assay: Antiproliferative activity against human A549 cells expressing wild type p53 after 72 hrs by CellTitre-Glo assay; type: functional, cell-based
Summary of the method: (§1)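 Cell lines exposed to compound for 72 h; viability read by CellTiter-Glo and IC50 derived. p53 coding-region mutation status of each line established by direct sequencing.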

UACC-62 = assay: Antiproliferative activity against human UACC62 cells expressing wild type p53 after 72 hrs by CellTitre-Glo assay; type: functional, cell-based; summary of the method: as §1
[2] = molecular target: T1, Tumour suppressor p53/oncoprotein Mdm2 (Homo sapiens, UniProt Q00987); assay: Inhibition of human recombinant His-tagged MDM2 (1 to 118 residues) interaction with FAM-tagged p53-based peptide (unknown origin) incubated for 15 mins by fluorescence polarization assay; type: protein assay
[3] = Antiproliferative activity against human HCT116 cells expressing wild type p53 after 72 hrs by CellTitre-Glo assay; type: functional, cell-based; conditions: HCT-116, 72 h
Summary of the method: (§2)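 Cancer cell lines of known p53 coding-region status (checked by direct sequencing) were exposed to the compound for 72 h. Viability was read with CellTiter-Glo, and the IC50 was taken from these readings.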

SK-UT-1 = assay: Antiproliferative activity against human SK-UT-1 cells harboring mutant p53 after 72 hrs by CellTitre-Glo assay; type: functional, cell-based; conditions: SK-UT-1, 72 h; summary of the method: as §2
[4] = Antiproliferative activity against p53 null human H1299 cells after 72 hrs by CellTitre-Glo assay; type: functional, cell-based; conditions: NCI-H1299, 72 h; summary of the method: as §2
[5] = molecular target: T1, Tumour suppressor p53/oncoprotein Mdm2; assay: Inhibition of MDM2/p53 interaction in human HCT116 cells assessed as activation of p53 transcription by luciferase reporter gene assay; type: cell-based, HCT-116
Summary of the method: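 p53 transcriptional activation measured in HCT116 cells with a p53 response element–driven luciferase reporter (P53RE-Luc).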

[6] = Permeability from apical to basolateral side in human Caco2 cells; type: ADME, cell-based; conditions: Caco-2, read-out: permeability
SJSA-1 = assay: Selectivity ratio of IC50 for human SK-UT-1 cells harboring mutant p53 to IC50 for human SJSA1 cells expressing wild type p53; type: functional
Summary of the method: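 Ratio of two IC50s, each from a 72 h CellTiter-Glo viability assay. p53 coding-region status was confirmed by direct sequencing. The ratio is p53-mutant (SK-UT-1) or p53-null (H1299) IC50 divided by wild-type p53 (SJSA-1 or HCT116) IC50.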

[7] = Intrinsic clearance in human liver microsomes; type: ADME; conditions: read-out: CLH
Canis familiaris = assay: Dose normalized AUC (0 to 24 hrs) in dog at 1 mg/kg, po administered as single dose; type: ADME, organism-based, Canis lupus familiaris; conditions: in vivo
Summary of the method: (§3)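 Single oral dose of 1 mg/kg. Vehicle was 20% HPBCD for mouse and 0.4% HPMC for dog and monkey. Plasma AUC over 0–24 h, dose-normalized, reported in μM·h.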

Rhesus monkey = assay: Dose normalized AUC (0 to 24 hrs) in monkey at 1 mg/kg, po administered as single dose; type: ADME, organism-based, Macaca mulatta; conditions: in vivo; summary of the method: as §3
[8] = Clearance in dog at 1 mg/kg, iv; type: ADME, organism-based, Canis lupus familiaris; conditions: in vivo
Cytochrome P450 3A4 = Cytochrome P450 3A4 (Homo sapiens, UniProt P08684); assay: Inhibition of CYP3A4 (unknown origin); type: ADME
Cytochrome P450 2D6 = Cytochrome P450 2D6 (Homo sapiens, UniProt P10635); assay: Inhibition of CYP2D6 (unknown origin); type: ADME
[9] = Fraction unbound in monkey plasma; type: ADME, cell-free, Macaca mulatta; conditions: rhesus monkey
[10] = Fraction unbound in mouse plasma; type: ADME, cell-free
hERG (KCNH2) = hERG (KCNH2) (Homo sapiens, UniProt Q12809); assay: Inhibition of human ERG at 6 uM relative to control
Summary of the method: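 hERG inhibition measured by voltage clamp at 6 μM compound.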

[11] = Antitumor activity against human SJSA1 cells xenografted in nude mouse assessed as tumor growth inhibition at 50 mg/kg, po qd administered with cycle of 3 days on, 4 days off for 30 days relative to control; type: functional; conditions: SJSA-1, po, read-out: TGI
Summary of the method: (§4)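 Nude mice bearing SJSA-1 osteosarcoma xenografts, n = 5 per group. Oral dosing in 20% HPBCD, given either intermittently (daily, 3 days on/4 days off) or continuously daily. Body weight was monitored against a vehicle control group.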

[12] = Antitumor activity against human SJSA1 cells xenografted in nude mouse assessed as tumor growth inhibition at 200 mg/kg, po qd administered with cycle of 3 days on, 4 days off for 30 days relative to control; type: functional; conditions: SJSA-1, po, read-out: TGI; summary of the method: as §4
Mus musculus [13] = assay: Toxicity in nude mouse xenografted with human SJSA1 cells assessed as body weight loss at 50 to 200 mg/kg, po qd administered with cycle of 3 days on, 4 days off for 30 days; type: organism-based, SJSA-1; conditions: in vivo
Summary of the method: (§5)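 Nude mice bearing SJSA-1 osteosarcoma xenografts, n = 5 per group. Dosing was oral in 20% HPBCD, either continuous daily at 100 and 200 mpk or intermittent (daily for 3 days on, 4 days off). Body weight was compared against a vehicle-control group.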

Mus musculus [14] = assay: Toxicity in nude mouse xenografted with human SJSA1 cells assessed as body weight loss at 100 to 200 mg/kg, po qd continuously for 30 days; type: organism-based, SJSA-1; conditions: in vivo, 720 h; summary of the method: as §5
A549 [15] = assay: Antitumor activity against human A549 cells xenografted in nude mouse assessed as tumor growth inhibition at 100 mg/kg, po qd administered with cycle of 3 days on, 4 days off for 30 days relative to control; type: functional; conditions: read-out: TGI
Summary of the method: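 Mice bearing A549 NSCLC xenografts. The test agent was given orally, either daily or intermittently (daily for 3 days, then 4 days off). Paclitaxel was given at 20 mg/kg ip weekly, alone or in combination. Read-out was tumor growth inhibition.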

A2780 = assay: Antitumor activity against human A2780 cells xenografted in nude mouse harboring wild type p53 assessed as tumor growth inhibition at 50 mg/kg, po bid continuously for 15 days relative to control; type: functional; conditions: 360 h, read-out: TGI
Summary of the method: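 Wild-type p53 mice bearing A2780 ovarian xenografts. The test agent was given at 50 mg/kg orally twice daily, continuously. Docetaxel was given at 40 mg/kg ip weekly, twice in total. Each was given alone and in combination. Read-out was tumor growth inhibition.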

A498 = assay: Antiproliferative activity against human A498 cells expressing wild type p53 after 72 hrs by CellTitre-Glo assay; type: functional, cell-based; summary of the method: as §1
ZR-75-1 = assay: Antiproliferative activity against human ZR-75-1 cells expressing wild type p53 after 72 hrs by CellTitre-Glo assay; type: functional, cell-based; summary of the method: as §1
MOLT-3 = assay: Antiproliferative activity against human MOLT3 cells expressing wild type p53 after 72 hrs by CellTitre-Glo assay; type: functional, cell-based; summary of the method: as §1
CESS = assay: Antiproliferative activity against human CESS cells expressing wild type p53 after 72 hrs by CellTitre-Glo assay; type: functional, cell-based; summary of the method: as §1
KU812 = assay: Antiproliferative activity against human KU812 cells expressing wild type p53 after 72 hrs by CellTitre-Glo assay; type: functional, cell-based; summary of the method: as §1
MOLM-13 = assay: Antiproliferative activity against human MOLM13 cells expressing wild type p53 after 72 hrs by CellTitre-Glo assay; type: functional, cell-based; summary of the method: as §1
NALM-6 = assay: Antiproliferative activity against human NALM6 cells expressing wild type p53 after 72 hrs by CellTitre-Glo assay; type: functional, cell-based; summary of the method: as §1
ML-2 = assay: Antiproliferative activity against human ML2 cells expressing wild type p53 after 72 hrs by CellTitre-Glo assay; type: functional, cell-based; summary of the method: as §1

T1 sequence (P04637 whole entry, the tested form may be a part): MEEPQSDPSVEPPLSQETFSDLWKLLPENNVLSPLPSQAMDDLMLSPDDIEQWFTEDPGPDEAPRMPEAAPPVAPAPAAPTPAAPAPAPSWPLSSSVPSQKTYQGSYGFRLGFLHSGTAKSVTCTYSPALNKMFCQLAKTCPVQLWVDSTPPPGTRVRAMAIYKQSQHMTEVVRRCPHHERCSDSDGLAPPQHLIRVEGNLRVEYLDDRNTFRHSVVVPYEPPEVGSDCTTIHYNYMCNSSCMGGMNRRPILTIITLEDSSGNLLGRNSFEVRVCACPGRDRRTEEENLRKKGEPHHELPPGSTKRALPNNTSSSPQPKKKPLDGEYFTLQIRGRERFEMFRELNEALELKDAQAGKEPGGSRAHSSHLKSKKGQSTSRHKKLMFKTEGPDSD
T1 sequence (Q00987 whole entry, the tested form may be a part): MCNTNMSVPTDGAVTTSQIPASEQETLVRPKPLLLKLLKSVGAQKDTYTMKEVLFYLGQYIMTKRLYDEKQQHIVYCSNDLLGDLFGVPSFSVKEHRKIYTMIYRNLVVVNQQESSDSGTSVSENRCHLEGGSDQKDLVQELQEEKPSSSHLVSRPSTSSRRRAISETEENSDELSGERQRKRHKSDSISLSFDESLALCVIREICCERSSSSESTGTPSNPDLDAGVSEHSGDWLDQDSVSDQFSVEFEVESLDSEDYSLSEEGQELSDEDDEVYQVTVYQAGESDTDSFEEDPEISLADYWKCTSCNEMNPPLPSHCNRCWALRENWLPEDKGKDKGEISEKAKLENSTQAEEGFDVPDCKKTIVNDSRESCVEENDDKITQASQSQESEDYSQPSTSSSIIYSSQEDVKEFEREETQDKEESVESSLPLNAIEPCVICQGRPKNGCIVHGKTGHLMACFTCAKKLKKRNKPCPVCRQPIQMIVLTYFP
Sequence of Cytochrome P450 3A4 (P08684 whole entry): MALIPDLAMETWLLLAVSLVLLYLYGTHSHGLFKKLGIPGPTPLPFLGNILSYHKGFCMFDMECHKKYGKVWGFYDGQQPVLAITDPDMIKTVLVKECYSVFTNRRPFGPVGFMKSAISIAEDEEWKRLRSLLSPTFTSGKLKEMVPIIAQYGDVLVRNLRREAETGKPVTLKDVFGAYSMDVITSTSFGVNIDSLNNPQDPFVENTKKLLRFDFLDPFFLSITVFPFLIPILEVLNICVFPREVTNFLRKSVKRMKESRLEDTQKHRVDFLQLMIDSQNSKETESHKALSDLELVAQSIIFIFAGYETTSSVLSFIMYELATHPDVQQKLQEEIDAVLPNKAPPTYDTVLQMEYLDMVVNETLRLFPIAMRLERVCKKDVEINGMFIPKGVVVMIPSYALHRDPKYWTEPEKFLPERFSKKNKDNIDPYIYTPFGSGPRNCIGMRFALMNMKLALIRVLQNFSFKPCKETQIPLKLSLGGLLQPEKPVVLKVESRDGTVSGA
Sequence of Cytochrome P450 2D6 (P10635 whole entry): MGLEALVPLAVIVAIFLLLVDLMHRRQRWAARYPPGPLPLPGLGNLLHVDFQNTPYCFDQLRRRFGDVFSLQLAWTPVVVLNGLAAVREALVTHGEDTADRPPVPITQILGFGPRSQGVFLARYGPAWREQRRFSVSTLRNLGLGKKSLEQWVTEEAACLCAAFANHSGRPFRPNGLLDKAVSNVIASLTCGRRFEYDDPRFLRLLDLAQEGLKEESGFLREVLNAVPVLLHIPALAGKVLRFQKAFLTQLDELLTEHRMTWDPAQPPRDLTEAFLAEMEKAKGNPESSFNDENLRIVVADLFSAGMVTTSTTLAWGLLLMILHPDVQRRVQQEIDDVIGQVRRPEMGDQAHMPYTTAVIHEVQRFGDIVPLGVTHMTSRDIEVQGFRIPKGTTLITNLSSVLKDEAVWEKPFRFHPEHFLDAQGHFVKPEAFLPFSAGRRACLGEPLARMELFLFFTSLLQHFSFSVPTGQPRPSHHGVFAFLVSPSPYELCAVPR
Sequence of hERG (KCNH2) (Q12809 whole entry): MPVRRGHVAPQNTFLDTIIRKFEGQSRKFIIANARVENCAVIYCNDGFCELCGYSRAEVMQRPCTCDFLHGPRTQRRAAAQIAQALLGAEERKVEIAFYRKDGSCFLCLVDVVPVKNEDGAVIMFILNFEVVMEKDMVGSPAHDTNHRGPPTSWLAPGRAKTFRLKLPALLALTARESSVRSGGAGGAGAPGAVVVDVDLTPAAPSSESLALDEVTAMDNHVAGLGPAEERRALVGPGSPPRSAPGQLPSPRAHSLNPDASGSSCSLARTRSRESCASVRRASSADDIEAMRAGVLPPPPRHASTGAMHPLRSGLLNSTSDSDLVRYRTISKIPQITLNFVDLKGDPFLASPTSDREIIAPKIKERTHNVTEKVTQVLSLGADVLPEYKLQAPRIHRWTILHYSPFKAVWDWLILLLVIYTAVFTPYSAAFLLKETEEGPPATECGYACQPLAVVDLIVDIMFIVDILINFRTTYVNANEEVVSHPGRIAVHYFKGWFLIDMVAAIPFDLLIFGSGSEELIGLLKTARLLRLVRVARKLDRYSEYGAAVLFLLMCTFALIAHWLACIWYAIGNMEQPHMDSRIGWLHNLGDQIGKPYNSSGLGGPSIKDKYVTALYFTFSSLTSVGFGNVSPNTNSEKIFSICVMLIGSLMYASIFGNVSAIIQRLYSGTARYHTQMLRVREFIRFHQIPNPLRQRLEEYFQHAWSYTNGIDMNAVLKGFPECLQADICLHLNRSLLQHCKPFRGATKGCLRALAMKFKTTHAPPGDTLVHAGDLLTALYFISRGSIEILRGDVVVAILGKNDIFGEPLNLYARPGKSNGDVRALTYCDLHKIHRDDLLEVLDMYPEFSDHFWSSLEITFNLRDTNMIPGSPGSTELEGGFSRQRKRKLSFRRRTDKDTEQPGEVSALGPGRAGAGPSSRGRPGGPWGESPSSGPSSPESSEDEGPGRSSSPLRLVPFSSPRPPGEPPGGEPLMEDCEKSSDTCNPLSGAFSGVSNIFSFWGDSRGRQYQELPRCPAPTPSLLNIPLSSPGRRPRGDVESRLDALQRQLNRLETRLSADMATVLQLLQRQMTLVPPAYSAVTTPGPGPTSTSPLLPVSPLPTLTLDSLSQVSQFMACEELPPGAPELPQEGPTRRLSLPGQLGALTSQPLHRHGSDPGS

Structure (SMILES): CCC[C@H]1N(C(=O)c2cnccc2C(F)(F)F)CCC[C@@]1(Oc1csc(C(F)(F)F)c1)C(=O)N1CCN(c2ccccc2OCCCC(=O)O)CC1
- Activity (A549 [1]): Active
- Activity (UACC-62): Active
- IC50 [2]: 7 nM
- IC50 [3]: 180 nM
- IC50 (SK-UT-1): > 50000 nM
- IC50 [4]: > 50000 nM
- EC50 [5]: 100 nM
- Papp A→B [6]: 18 ×10⁻⁶ cm/s
- Ratio IC50 (SJSA-1): >500
- CLint scaled [7]: 3 mL/min/kg
- AUC/dose (Canis familiaris): 5.8 µM·h
- AUC/dose (Rhesus monkey): 0.2 µM·h
- clearance [8]: 4.1 mL/min/kg
- IC50 (Cytochrome P450 3A4): > 50000 nM
- IC50 (Cytochrome P450 2D6): > 50000 nM
- fraction unbound [9]: 0.05
- fraction unbound [10]: 0.03
- inhibition at 6 µM (hERG (KCNH2)): 20%
- inhibition in vivo at 50 mg/kg [11]: 92%
- inhibition in vivo at 200 mg/kg [12]: 49%
- Activity (Mus musculus [13]): Non-toxic
- Activity (Mus musculus [14]): Non-toxic
- inhibition in vivo at 100 mg/kg (A549 [15]): 27%
- inhibition in vivo at 50 mg/kg (A2780): 41%
- Activity (A498): Active
- Activity (ZR-75-1): Active
- Activity (MOLT-3): Active
- Activity (CESS): Active
- Activity (KU812): Active
- Activity (MOLM-13): Active
- Activity (NALM-6): Active
- Activity (ML-2): Active

Reference: ChEMBL document CHEMBL3804796, “Discovery of Novel 3,3-Disubstituted Piperidines as Orally Bioavailable, Potent, and Efficacious HDM2-p53 Inhibitors” (ACS Med Chem Lett, 2016)
